From ChEMBL document CHEMBL3588858, “Peptidomimetic β-Secretase Inhibitors Comprising a Sequence of Amyloid-β Peptide for Alzheimer's Disease” (J Med Chem, 2015)
Numbered stars: 1 amine (or outer) side, 2 acyl side, 3 side chain; on linkers, the order of the positions; unused ones are H or OH. Square brackets hold non-standard residues; d marks the D form. Peptide text beside a SMILES is read from it. LeuΨ(S-CHOHCH2)Ala = CC(C)C[C@H](N[*:1])[C@@H](O)C[C@@H](C)C(=O)[*:2]

Columns and labels:
Homo sapiens = species: Homo sapiens; experiment: Selectivity ratio of Ki(app) for human recombinant BACE2 to Ki for human recombinant BACE1
[1] = Half life in human serum by HPLC-FLU analysis; assay type: ADME, cell-free
Method in brief: (§1)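 Peptide solution (50 µM in PBS, 2% DMSO) was mixed 1:4 with human serum or 10% mouse brain homogenate (PBS, 0.5% Triton X-100) and incubated at 37 °C for varying times. Reactions were stopped with acetonitrile and proteins spun out. Intact peptide was quantified by HPLC-FLU against per-compound calibration curves, following decay to about 50%. t1/2 was interpolated from a monophasic model fit; n = 3.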

[2] = Half life in mouse brain by HPLC-FLU analysis; assay type: ADME, tissue-based; method in brief: as §1
[3] = Cytotoxicity against human Caco2 cells assessed as cell viability at 25 to 50 uM after 4 to 24 hrs by MTS assay; assay type: cell-based; conditions: Caco-2 cells, read-out: Activity
Method in brief: (§2)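 Confluent Caco-2 cells (passage 26 to 41, grown in high-glucose DMEM with 10% FBS and 1% non-essential amino acids) exposed to test compounds from 2.5 nM to 50 µM in DMEM with 0.5% FBS for 4 h or 24 h. Medium replaced by MTS, 4 h at 37 °C, absorbance read at 490 nm. Viability given as % of cells in 0.5% FBS DMEM.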

Caco-2 = experiment: Cytotoxicity against human Caco2 cells assessed as cell viability at 25 to 50 uM after 24 hrs by MTS assay; assay type: cell-based; conditions: caco-2, 24 h; method in brief: as §2
Brain [4] = experiment: Retention time of the compound in female mouse brain at 0.53 mg/kg, iv by HPLC-FLU analysis; assay type: ADME, organism-based; conditions: in vivo
Method in brief: (§3)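 Female mice (8–12 weeks, 22–37 g) and male Wistar rats (8–12 weeks, 182–201 g) were fasted 24 h, then dosed iv at 0.53 mg/kg in PBS, in triplicate. Animals were sacrificed at 0.5, 1 and 2 h under pentobarbital. Blood was taken by cardiac puncture and brains perfused with chilled saline. Serum was acetonitrile-precipitated. Whole mouse brain, or rat cortex and hippocampus, was homogenized with an internal standard, HPLC-purified, then analysed by HPLC-FLU and ESI LC-MS.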

Serum [5] = experiment: Metabolic stability in female mouse serum at 0.53 mg/kg, iv by HPLC-FLU analysis; assay type: ADME, organism-based; conditions: in vivo; method in brief: as §3
Cortex [6] = experiment: Metabolic stability in Wistar rat brain cortex at 0.53 mg/kg, iv after 2 hrs by HPLC-FLU analysis; assay type: ADME, organism-based; conditions: in vivo; method in brief: as §3
Serum [7] = experiment: Metabolic stability in Wistar rat serum at 0.53 mg/kg, iv after 2 hrs by HPLC-FLU analysis; assay type: ADME, organism-based; conditions: in vivo; method in brief: as §3
Brain [8] = experiment: Retention time of the compound in female mouse brain treated with 0.53 mg/kg, iv (3S,6S,9S,12S,15S,18S,21R,23S,24S,27S,30S,33S)-33-acetamido-15-benzyl-3-carbamoyl-6-(2-carboxyethyl)-27-(carboxymethyl)-23-hydroxy-12-(4-hydroxybenzyl)-24,30-diisobutyl-18-isopropyl-9,21-dimethyl-5,8,11,14,17,20,26,29,32-nonaoxo-4,7,10,13,16,19,25,28,31-nonaazahexatriacontane-1,36-dioic acid by HPLC-FLU analysis; assay type: ADME, organism-based; conditions: in vivo; method in brief: as §3
Brain [9] = experiment: Drug formation in female mouse brain treated with 0.53 mg/kg, iv (3S,6S,9S,12S,15S,18S,21R,23S,24S,27S,30S,33S)-33-acetamido-15-benzyl-3-carbamoyl-6-(2-carboxyethyl)-27-(carboxymethyl)-23-hydroxy-12-(4-hydroxybenzyl)-24,30-diisobutyl-18-isopropyl-9,21-dimethyl-5,8,11,14,17,20,26,29,32-nonaoxo-4,7,10,13,16,19,25,28,31-nonaazahexatriacontane-1,36-dioic acid measured up to 2 hrs by HPLC-FLU/LC-MS …; assay type: ADME, organism-based; conditions: in vivo
Serum [10] = experiment: Drug formation in Wistar rat serum treated with 0.53 mg/kg, iv (3S,6S,9S,12S,15S,18S,21R,23S,24S,27S,30S,33S)-33-acetamido-15-benzyl-3-carbamoyl-6-(2-carboxyethyl)-27-(carboxymethyl)-23-hydroxy-12-(4-hydroxybenzyl)-24,30-diisobutyl-18-isopropyl-9,21-dimethyl-5,8,11,14,17,20,26,29,32-nonaoxo-4,7,10,13,16,19,25,28,31-nonaazahexatriacontane-1,36-dioic acid measured after 2 hrs by HPLC-FLU/LC-MS …; assay type: ADME, organism-based; conditions: in vivo
[11] = Drug uptake in female mouse brain at 0.53 mg/kg, iv up to 1 hr by HPLC-FLU analysis; assay type: ADME, organism-based; conditions: read-out: Drug uptake; method in brief: as §3
Cortex [12] = experiment: Drug formation in Wistar rat brain cortex treated with 0.53 mg/kg, iv (3S,6S,9S,12S,15S,18S,21R,23S,24S,27S,30S,33S)-33-acetamido-15-benzyl-3-carbamoyl-6-(2-carboxyethyl)-27-(carboxymethyl)-23-hydroxy-12-(4-hydroxybenzyl)-24,30-diisobutyl-18-isopropyl-9,21-dimethyl-5,8,11,14,17,20,26,29,32-nonaoxo-4,7,10,13,16,19,25,28,31-nonaazahexatriacontane-1,36-dioic acid measured after 2 hrs by …; assay type: ADME, organism-based; conditions: in vivo

Structure (SMILES)	Ratio (Homo sapiens)	half-life [1] [min]	half-life [2] [min]	viability at up to 50 µM [3] [%]	Activity (Caco-2)	viability at 50 µM [3] [%]	Retention_time (Brain [4]) [min]	Stability (Serum [5])	Stability (Cortex [6])	Stability (Serum [7])	Retention_time (Brain [8]) [min]	Drug metabolism (Brain [9])	Drug metabolism (Serum [10])	concentration at 1 h [11] [nM]	Drug metabolism (Cortex [12])
CC(C)C[C@H](NC(=O)[C@@H](N)CCC(=O)O)C(=O)N[C@@H](CC(=O)O)C(=O)N[C@@H](CC(C)C)[C@@H](O)C[C@@H](C)C(=O)N[C@H](C(=O)N[C@@H](Cc1ccccc1)C(=O)N[C@@H](Cc1ccc(O)cc1)C(=O)N[C@@H](C)C(=O)N[C@@H](CCC(=O)O)C(=O)N[C@@H](CC(=O)O)C(N)=O)C(C)C (H-ELD[LeuΨ(S-CHOHCH2)Ala]VFYAED-NH2)	7.5	126	138	> 80	Non-toxic	–	–	–	–	–	–	–	–	–	–
CC(C)C[C@H](NC(=O)[C@@H](N)CCC(=O)O)C(=O)N[C@@H](CC(=O)O)C(=O)N[C@@H](CC(C)C)[C@@H](O)C[C@@H](C)C(=O)N[C@H](C(=O)N[C@@H](CCC(=O)O)C(=O)N[C@@H](Cc1ccccc1)C(=O)O)C(C)C (H-ELD[LeuΨ(S-CHOHCH2)Ala]VEF-OH)	–	132	348	–	Non-toxic	> 80	–	–	–	–	–	–	–	–	–
CC(=O)N[C@@H](CCC(=O)O)C(=O)N[C@@H](CC(C)C)C(=O)N[C@@H](CC(=O)O)C(=O)N[C@@H](CC(C)C)[C@@H](O)C[C@@H](C)C(=O)N[C@H](C(=O)N[C@@H](Cc1ccccc1)C(=O)N[C@@H](Cc1ccc(O)cc1)C(=O)N[C@@H](C)C(=O)N[C@@H](CCC(=O)O)C(=O)N[C@@H](CC(=O)O)C(N)=O)C(C)C (Ac-ELD[LeuΨ(S-CHOHCH2)Ala]VFYAED-NH2)	9.2	360	206	–	Non-toxic	> 80	23.6	Unstable	Unstable	Stable	–	–	–	–	–
CC(C)C[C@H](NC(=O)[C@@H](N)CCC(=O)O)C(=O)N[C@@H](CC(=O)O)C(=O)N[C@@H](CC(C)C)[C@@H](O)C[C@@H](C)C(=O)N[C@H](C(=O)N[C@@H](Cc1ccccc1)C(=O)N[C@@H](Cc1ccc(O)cc1)C(=O)N[C@@H](C)C(=O)N[C@@H](CCC(=O)O)C(=O)N[C@@H](CC(=O)O)C(=O)O)C(C)C (H-ELD[LeuΨ(S-CHOHCH2)Ala]VFYAED-OH)	7.5	180	360	–	–	–	–	–	–	–	22.9	metabolite_detected	metabolite_detected	20	metabolite_detected
CC(C)C[C@H](NC(=O)[C@@H](N)CCC(=O)O)C(=O)N[C@@H](CC(=O)O)C(=O)N[C@@H](CC(C)C)[C@@H](O)C[C@@H](C)C(=O)N[C@H](C(=O)N[C@@H](Cc1ccccc1)C(=O)N[C@@H](Cc1ccccc1)C(=O)N[C@@H](C)C(=O)N[C@@H](CCC(=O)O)C(=O)N[C@@H](CC(=O)O)C(N)=O)C(C)C (H-ELD[LeuΨ(S-CHOHCH2)Ala]VFFAED-NH2)	3.7	–	–	–	Non-toxic	> 80	–	–	–	–	–	–	–	–	–
